Here are results for 27 variants from the RNAGym collection of RNA variant scans (doi:10.1101/gad.245936.114).

This sample holds only a part of the variants without activity. Some results are limits rather than exact numbers.

Sequences and labels used below:
B1: tRNA (parent)
chain: CUCUCGGUAGCCAAGUUGGUUUAAGGCGCAAGACUUUAAUUUAUCACUACGAAAUCUUGAGAUCGGGCGUUCGACUCGCCCCCGGGAGAUUUUUUCCUCGAGCAA

In the data set the parent is B1. As to the kind of experiment: nonsense suppression (GFP-seq) (ratio to wild type); higher = more function; SUP4oc tRNA, yeast GFP reporter sort-seq. The gist of the method: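 Yeast were grown in raffinose/galactose medium with 80 mg/L adenine, each strain bearing a genome-integrated ochre-suppressor tRNA variant from a ~3% random-mutation library, a galactose-driven GFP ochre reporter, and RFP. After sorting into GFP/RFP bins, every bin was sequenced on an Illumina platform at phred ≥30. The GFPSEQ value, a measure of nonsense suppression, is the weighted bin median GFP/RFP relative to the unmutated parent tRNA, using each variant's estimated cell share per bin as the weight. Only variants with ≥100 reads and ≥30 cells were included.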
As for UUCUCGGUAGCCAACUUGGUUUAAGCCGCAAGACUUUAAUUUAUCACUACGAAAUCUUGAGAUCGGGCGUUCGACUCGCCCCCGGGAGAUUUUUUCCUCGAGCAA [C1U G15C G26C], the nonsense suppression was no more than 0.026.

For the variant UUUUCGGUAGCUAAGUUGGUUUAAGGCGCAAGACUUUAAUUUAUCACUACGAAAUCUUGAGAUCGGGCGUUCGACUCGCCCCCGGGAGAUUUUUUCCUCGAGCAA [C1U C3U C12U], the nonsense suppression is no more than 0.026.

Consider GUCUCGGUACCCAAGUUGGUUUAAGGCGUAAGAGUUUAAUUUAUCACUACGAAAUCUUGAGAUCGGGCGUUCGACUCGCCCCCGGGAGGUUUUUUCCUCGAGCAA [C1G G10C C29U C34G A89G], for which the nonsense suppression was no more than 0.026.

In the case of GUCUCGGUAGCCAAGUUGGUUUAAAGCGCAAGACCUUAAUUUAUCACUACGAAAUCUUGAGAUCGGGCGUUCGACUCGCCCCCGGGAGAUUUUUUCCUCGAGCAA [C1G G25A U35C], the nonsense suppression was no more than 0.026.

Turning to UUCUCGGUAGCCAAGUUGGUUUAAGGCGCAAGACUUUAAUUUAUCACUACGAAUUCUUGAGAUCGGGCGUUCGACUCGCCCCCGGGAAAUUUUUUCCUCGAGCAA [C1U A54U G88A], the nonsense suppression came to 0.209.

For UUCUCGAUAGCCAAGUUGGUUUAAGGCGCAAGACUUUAAUUUAUCACUACGAAAUCUUGAGAUCGGGCGUUCGACUCGCCCCCGGGAGAUUUUUUCCUCGAGCAA [C1U G7A], the nonsense suppression is no more than 0.026.

For the variant GUCUCGGUAGCCAAGUUGGUUUAAGGCGCAAGACUUUAAUUUAUCACUACGAAAUCUCGAGUUCGGGCGUUCGACUCUCCCCCGGGAGAUUUUUUCCUCGAGCAA [C1G U58C A62U G78U], the nonsense suppression is no more than 0.026.

With UUUUCGGUAGCCAAGUUGGUUUAAGGCGCAAGACUUUAAUUUAUCACUACGAAAUCUUGAGAUGGGGCUUUCGACUCGCCCCCGGGAGAUUUUUUCCUCGAGCAA [C1U C3U C64G G69U], the nonsense suppression was no more than 0.026.

On to UUCUCGGUUGCCCAGUUGGUUUAAGGCGCAAGACUUUAAUUUAUCACUACGAAAUCUUGAGAUUGGGCGUUCGACUCGCCCCCGGGAGAUUUUUUCCUCGAGCAA [C1U A9U A13C C64U], for which the nonsense suppression is no more than 0.026.

In the case of GUCUCGGUAGCCAAGUUGGUUUAAGGCGAAAGAUUUUAAUUUAUCACUACGAAAUCUUGAGAUCGGGCGUUCGACUCGCCCCCGGGAGAUUUUUUCCUCGAGCAA [C1G C29A C34U], the nonsense suppression is no more than 0.026.

Consider UUCUCGGUAGCCAAGUUGUUUUAAGGCCCAAGACUUUAAUUUAUCACUACGAAAUCCUGAGAUCGGGCGUUCGACUCGCCCCCAGGAGAUUUUUUCCUCGAGCAA [C1U G19U G28C U57C G84A], for which the nonsense suppression was no more than 0.026.

Regarding UUCUCGGUAGCCAAGUUAGUGUAAGGUGCAAGACUUUAAUUUAUCACUACGAAAUCUUGAGAUCGGGCGUUCGACUCGCCCCCGGGAGAUUUUUUCCUCGAGCAA [C1U G18A U21G C27U], the nonsense suppression is no more than 0.026.

With UUCUCGGUUGCCAAGUUGGUUUACGGCGCUAGGCUUUAAUUUAUCACUACGAAAUCUUGAGAUCGGGCGUUCGACUCGCCCCCGGGAGAUUUUUUCCUCGAGCAA [C1U A9U A24C A30U A33G], the nonsense suppression was no more than 0.026.

Consider GUCUCUGUAGCCAAGUUGGUUUAAGGCGCAAGACUUUAAUUUAUCACUACGAAAUCUUGAGAUCGUGCGUUCUACUCGCCCCCGGGAGAUUUUUUCCUCGAGCAA [C1G G6U G66U G73U], for which the nonsense suppression was no more than 0.026.

In the case of UUCUCGGUAGCCAAGUUGGUUUAAGACGCAAGACUUUAAUUUAUCACUACGAAAUCUUGAGAUCGGGCGUUCGACUCGCCCCCGGGAGAUUUUUUCCUCGAGCAA [C1U G26A], the nonsense suppression was no more than 0.026.

Regarding UUCUCGGUAGCCAAGUUGGUUUAAGACGCAAGACUUUAAUUUAUCACUACGAAAUCCUGAGAUCGGGCGUUCGACUCGCCCCCGGGAGAUUUUUUCCUCGAGCAA [C1U G26A U57C], the nonsense suppression is no more than 0.026.

Take UUCUCGGUAGCCAGGUUGGUUUAAGGCGCAGGACUUUAAUUUAUCACUACGAAAUCUGGAGAUCGGGCGUUCGACUCGCCCCCGGGAGAUUUUUUCCUCGAGCAA [C1U A14G A31G U58G]: the nonsense suppression is no more than 0.026.

For GUCUCGGUAGCCAAGUUGGUUUAAGGCGCAAGACUUUAAUUUAUCACUACGAAAUCUUGAGAUCGGGCGUUCAACUCGCCCCCGGGAGAUUUUUUCCUCGAGCAA [C1G G73A], the nonsense suppression was 0.0631.

Regarding GUCUCGGUAGCCAAGUUGGCUUAAGGCGCAAGACUUUAAUUUAUCACUACGAAAUCUUGAGAUCGGGCGUUCGACUCGCCCCCGGGAGAUUUUUUCCUCGAGCAA [C1G U20C], the nonsense suppression amounted to 0.0266.

UUCUCGGUAGCCAAGUUGGUUUAAGGCGCAAGACUUUAAUUUAUCACUACGAAAUCUUGAGGUCGGGCGUUCGACUCGCACCCGGGAGAUUUUUUCCUCGAGCAA [C1U A62G C80A]: the nonsense suppression is no more than 0.026.

With GUCUCGAUAGCCAAGUUGGUUUAAGGCGCAAGACUUUAAUUUAUCACUACGAAAUCUUGAGAUCGCGCGUUCGCCUCGCCCCCGGGAGAUUUUUUCCUCGAGCAA [C1G G7A G66C A74C], the nonsense suppression was no more than 0.026.

For the variant UUCUCGGUAGCCAAGUUGGUUUAAGGCGCAAGACUUUAAUUUAUCACUACGAAAUCUUGAGAUCGAGCGUUCGACUCGCCCCCGGGAGAUUUUUUCCUCGAGCAA [C1U G66A], the nonsense suppression was found to be 0.254.

Consider UUGUCGGUAGCCAAGUUGGUUUAAGGCGCAAGACUUUAAUUUAUCACUACGAAAUCUUGAGAUCGGGCGUUCGACUCGCCCCCGGAAGAUUUUUUCCUCGAGCAA [C1U C3G G86A], for which the nonsense suppression is no more than 0.026.

Consider UUCUCGGUAGCCAAGUUGGUUUAAGUCGCAAGAGUUUAAUUUAUCACUACGAAAUCUUGAGAUCGGGCGUUCGACUCGCCCCCGGGAGAUUUUUUCCUCGAGCAA [C1U G26U C34G], for which the nonsense suppression is no more than 0.026.

Take UUCUCGGUAGCCCAGUUGGUUUAAGGCGCCAGACUUUAAUUUAUCACUACGAAAUCUUGAGAUCGGGCGUUCGACUUGCCCCCGGGAGCUUUUUUCCUCGAGCAA [C1U A13C A30C C77U A89C]: the nonsense suppression was no more than 0.026.

For the variant UUCUCGUUAGCCAAAUUGGUUUAAGGCGCAAGACAUUAAUUUAUCACUACGAAAUCUUGAGGUCGGGCGUUCGACUCGCCCCCGGGAGAUUUUUUCCUCGAGCAA [C1U G7U G15A U35A A62G], the nonsense suppression is no more than 0.026.

As for UUCUCGGUAGCUAAGUUGGUUUAAGGCGCAAGACUUUAAUUUAUCACUACGAAAUCUUGAGAUCGGGCGUUCGACUCGCCCCCGGGAGAUUUUUUCCUCGAGCAA [C1U C12U], the nonsense suppression was no more than 0.026.
